Legend:
[1] = target: Voltage-dependent L-type calcium channel subunit alpha-1D (Rattus norvegicus, UniProt P27732); test: Antagonist activity at rat Cav1.3 expressed in HEK293 cells assessed as inhibition of voltage pulse-induced calcium current by FLIPR calcium 4 assay; type: functional, cell-based
Summary of the method: (§1)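 HEK293 lines stably expressing Cavβ3 and Cavα2δ-1 plus Cav1.2 α1C (rabbit) or Cav1.3 α1D (rat) were selected with zeocin/hygromycin. Calcium signals were read by FLIPR with Calcium 4 dye. IC50 came from 11-point dose-response curves. Signal percentage error (SD/mean) was 6.4% for Cav1.2 and 4.1% for Cav1.3 cells.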

[2] = target: Voltage-dependent L-type calcium channel subunit alpha-1C (Oryctolagus cuniculus, UniProt P15381); test: Antagonist activity at rabbit Cav1.2 expressed in HEK293 cells assessed as inhibition of voltage pulse-induced calcium current by FLIPR calcium 4 assay; type: functional, cell-based; summary of the method: as §1
Voltage-dependent L-type calcium channel subunit alpha-1C, sequence (P15381 whole entry): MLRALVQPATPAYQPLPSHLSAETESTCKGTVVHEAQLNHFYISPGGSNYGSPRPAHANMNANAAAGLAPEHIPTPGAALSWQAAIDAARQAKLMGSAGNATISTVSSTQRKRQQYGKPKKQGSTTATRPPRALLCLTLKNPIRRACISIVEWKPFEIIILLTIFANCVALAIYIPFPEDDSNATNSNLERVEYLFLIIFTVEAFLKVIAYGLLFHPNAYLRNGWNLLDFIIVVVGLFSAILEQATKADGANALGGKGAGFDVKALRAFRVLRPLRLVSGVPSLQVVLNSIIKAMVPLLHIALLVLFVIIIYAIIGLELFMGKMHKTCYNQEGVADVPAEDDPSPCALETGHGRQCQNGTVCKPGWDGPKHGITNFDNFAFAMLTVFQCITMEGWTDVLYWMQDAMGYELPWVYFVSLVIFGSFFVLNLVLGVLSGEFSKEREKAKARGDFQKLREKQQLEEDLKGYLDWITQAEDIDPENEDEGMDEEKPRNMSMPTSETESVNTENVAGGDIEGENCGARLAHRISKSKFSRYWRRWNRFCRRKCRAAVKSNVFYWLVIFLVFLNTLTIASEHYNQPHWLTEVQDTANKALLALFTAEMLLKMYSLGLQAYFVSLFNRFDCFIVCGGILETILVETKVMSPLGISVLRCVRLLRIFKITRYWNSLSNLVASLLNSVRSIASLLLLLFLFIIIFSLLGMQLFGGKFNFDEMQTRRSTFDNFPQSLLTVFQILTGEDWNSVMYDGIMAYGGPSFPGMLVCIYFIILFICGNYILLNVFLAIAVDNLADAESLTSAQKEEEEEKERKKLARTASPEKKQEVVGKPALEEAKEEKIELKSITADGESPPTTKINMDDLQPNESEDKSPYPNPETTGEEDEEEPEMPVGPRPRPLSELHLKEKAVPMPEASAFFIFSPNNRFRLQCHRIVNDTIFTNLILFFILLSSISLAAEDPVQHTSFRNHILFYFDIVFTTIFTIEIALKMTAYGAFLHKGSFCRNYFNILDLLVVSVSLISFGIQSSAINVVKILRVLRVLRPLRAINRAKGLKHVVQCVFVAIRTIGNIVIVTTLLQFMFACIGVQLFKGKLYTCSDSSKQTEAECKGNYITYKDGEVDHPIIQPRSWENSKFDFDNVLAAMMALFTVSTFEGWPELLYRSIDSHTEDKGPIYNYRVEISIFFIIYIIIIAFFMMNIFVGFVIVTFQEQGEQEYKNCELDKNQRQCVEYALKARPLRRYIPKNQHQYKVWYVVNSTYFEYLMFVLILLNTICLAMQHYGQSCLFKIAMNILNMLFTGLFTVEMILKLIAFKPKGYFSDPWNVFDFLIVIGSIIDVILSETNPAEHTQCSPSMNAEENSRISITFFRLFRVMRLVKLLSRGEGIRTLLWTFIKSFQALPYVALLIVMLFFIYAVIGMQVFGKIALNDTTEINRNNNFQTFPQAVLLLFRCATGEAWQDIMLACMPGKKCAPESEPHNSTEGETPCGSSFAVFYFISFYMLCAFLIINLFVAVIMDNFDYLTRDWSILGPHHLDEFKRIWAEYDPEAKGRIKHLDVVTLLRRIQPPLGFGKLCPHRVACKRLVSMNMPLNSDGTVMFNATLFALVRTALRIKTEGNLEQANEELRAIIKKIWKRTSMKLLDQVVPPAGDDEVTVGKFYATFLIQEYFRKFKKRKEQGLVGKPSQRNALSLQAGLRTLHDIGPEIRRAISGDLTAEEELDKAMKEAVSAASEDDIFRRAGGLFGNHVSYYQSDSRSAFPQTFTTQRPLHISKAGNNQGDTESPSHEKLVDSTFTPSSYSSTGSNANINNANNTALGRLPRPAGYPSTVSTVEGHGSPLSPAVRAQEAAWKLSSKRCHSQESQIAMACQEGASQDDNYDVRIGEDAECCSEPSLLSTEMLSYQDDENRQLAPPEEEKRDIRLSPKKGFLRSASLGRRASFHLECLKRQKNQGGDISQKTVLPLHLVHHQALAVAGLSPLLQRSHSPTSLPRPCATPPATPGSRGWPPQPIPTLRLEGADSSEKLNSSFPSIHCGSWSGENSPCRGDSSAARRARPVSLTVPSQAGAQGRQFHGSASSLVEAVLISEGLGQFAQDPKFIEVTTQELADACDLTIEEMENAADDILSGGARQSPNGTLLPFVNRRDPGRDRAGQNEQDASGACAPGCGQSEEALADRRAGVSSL

Voltage-dependent L-type calcium channel subunit alpha-1D, sequence (P27732 whole entry): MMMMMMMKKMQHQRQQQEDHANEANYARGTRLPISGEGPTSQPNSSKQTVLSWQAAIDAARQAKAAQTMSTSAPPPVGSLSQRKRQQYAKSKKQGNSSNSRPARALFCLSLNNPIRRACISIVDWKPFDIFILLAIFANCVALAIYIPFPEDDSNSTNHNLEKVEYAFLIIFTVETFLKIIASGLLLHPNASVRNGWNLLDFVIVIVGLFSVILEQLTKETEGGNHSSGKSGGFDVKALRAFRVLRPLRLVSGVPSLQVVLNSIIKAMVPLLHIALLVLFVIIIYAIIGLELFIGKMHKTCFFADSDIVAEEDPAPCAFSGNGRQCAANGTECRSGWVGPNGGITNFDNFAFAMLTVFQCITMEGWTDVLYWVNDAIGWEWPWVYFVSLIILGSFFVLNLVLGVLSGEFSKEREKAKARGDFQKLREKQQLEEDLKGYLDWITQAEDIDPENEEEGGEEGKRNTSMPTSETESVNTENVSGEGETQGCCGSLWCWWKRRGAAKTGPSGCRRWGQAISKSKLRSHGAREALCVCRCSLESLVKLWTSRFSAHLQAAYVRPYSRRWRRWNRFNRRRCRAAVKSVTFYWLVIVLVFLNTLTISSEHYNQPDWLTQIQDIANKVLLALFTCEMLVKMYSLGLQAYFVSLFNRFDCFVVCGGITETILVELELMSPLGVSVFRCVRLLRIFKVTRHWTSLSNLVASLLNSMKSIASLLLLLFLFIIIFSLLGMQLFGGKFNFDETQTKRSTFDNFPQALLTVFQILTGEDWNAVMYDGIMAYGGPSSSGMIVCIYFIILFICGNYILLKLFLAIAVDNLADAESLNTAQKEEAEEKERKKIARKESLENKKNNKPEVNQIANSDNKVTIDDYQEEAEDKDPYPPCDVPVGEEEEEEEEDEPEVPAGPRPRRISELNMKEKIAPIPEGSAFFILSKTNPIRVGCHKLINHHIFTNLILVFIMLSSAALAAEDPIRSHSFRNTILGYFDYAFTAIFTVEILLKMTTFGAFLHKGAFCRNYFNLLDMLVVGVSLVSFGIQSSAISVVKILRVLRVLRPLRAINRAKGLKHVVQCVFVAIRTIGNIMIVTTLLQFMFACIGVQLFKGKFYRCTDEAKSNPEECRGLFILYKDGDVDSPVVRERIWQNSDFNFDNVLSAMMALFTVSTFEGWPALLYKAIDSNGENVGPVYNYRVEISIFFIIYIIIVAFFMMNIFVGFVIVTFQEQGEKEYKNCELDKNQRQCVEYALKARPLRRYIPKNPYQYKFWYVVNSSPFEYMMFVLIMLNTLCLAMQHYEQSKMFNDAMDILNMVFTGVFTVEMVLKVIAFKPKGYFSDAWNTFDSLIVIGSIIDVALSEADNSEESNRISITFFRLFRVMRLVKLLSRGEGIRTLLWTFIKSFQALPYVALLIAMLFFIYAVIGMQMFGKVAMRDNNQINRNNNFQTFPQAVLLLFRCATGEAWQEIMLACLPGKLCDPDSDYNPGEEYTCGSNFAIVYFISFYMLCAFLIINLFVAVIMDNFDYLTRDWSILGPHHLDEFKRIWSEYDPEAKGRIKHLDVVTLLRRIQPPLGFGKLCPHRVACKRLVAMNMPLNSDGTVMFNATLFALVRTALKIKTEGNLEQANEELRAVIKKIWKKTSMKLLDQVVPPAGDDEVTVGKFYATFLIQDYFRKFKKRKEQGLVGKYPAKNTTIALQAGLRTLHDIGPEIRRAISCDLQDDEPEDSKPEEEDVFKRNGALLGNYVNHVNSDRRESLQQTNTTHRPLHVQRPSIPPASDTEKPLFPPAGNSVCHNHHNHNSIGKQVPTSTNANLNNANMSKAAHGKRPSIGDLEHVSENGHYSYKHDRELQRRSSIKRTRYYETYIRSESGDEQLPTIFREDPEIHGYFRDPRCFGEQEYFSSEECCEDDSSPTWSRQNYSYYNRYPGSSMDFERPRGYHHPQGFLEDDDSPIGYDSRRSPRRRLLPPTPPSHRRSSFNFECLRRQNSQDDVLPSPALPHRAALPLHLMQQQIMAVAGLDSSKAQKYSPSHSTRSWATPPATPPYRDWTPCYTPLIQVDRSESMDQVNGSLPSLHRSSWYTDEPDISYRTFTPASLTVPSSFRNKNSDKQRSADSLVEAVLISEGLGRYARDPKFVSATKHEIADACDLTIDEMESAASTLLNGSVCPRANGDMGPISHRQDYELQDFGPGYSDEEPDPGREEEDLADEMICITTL

Row | SMILES | IC50 [1] [nM] | IC50 [2] [nM]
1 | CCOC(=O)C1=C(C)NC(CO)=C(C(=O)OCC)C1c1cccc([N+](=O)[O-])c1 (stereo not drawn) | 45 | 49
2 | COC(=O)C1=C(C)NC(C)=C(C(=O)OCc2c(Cl)cc(Cl)cc2Cl)C1c1cccc([N+](=O)[O-])c1 (stereo not drawn) | 34 | 10
3 | COC(=O)C1=C(C)NC(C)=C(C(=O)OCc2ccco2)C1c1cccc([N+](=O)[O-])c1 (stereo not drawn) | 15 | 20
4 | COC(=O)C1=C(C)NC(C)=C(C(=O)OCC(F)(F)F)C1c1cccc([N+](=O)[O-])c1 (stereo not drawn) | 21 | 16
5 | CCCCC1=C(C(=O)OCC)C(c2cccc([N+](=O)[O-])c2)C(C(=O)OCC)=C(C)N1 (stereo not drawn) | 20 | 20
6 | COC(=O)C1=C(C)NC(C)=C(C(=O)OCCOc2ccccc2Cl)C1c1cccc([N+](=O)[O-])c1 (stereo not drawn) | 46 | 19
7 | C=CCOC(=O)C1=C(C)NC(C)=C(C(=O)OCC)C1c1cccc([N+](=O)[O-])c1 (stereo not drawn) | 15 | 25
8 | C=CCOC(=O)C1=C(C)NC(C)=C(C(=O)OC)C1c1ccccc1[N+](=O)[O-] (stereo not drawn) | 10 | 8
9 | COC(=O)C1=C(C)NC(C)=C(C(=O)OCCCCc2ccc(OC)cc2)C1c1cccc([N+](=O)[O-])c1 (stereo not drawn) | 38 | 17
10 | C=C(C)C(=O)OCCOC(=O)C1=C(C)NC(C)=C(C(=O)OCC)C1c1cccc([N+](=O)[O-])c1 (stereo not drawn) | 10 | 10
11 | COC(=O)C1=C(C)NC(C)=C(C(=O)OCC(C)[N+](=O)[O-])C1c1cccc([N+](=O)[O-])c1 (stereo not drawn) | 111 | 108
12 | CCOC(=O)C1=C(C)NC(COC)=C(C(=O)OC)C1c1cccc([N+](=O)[O-])c1 (stereo not drawn) | 96 | 14
13 | COC(=O)C1=C(C)NC(C)=C(C(=O)O)C1c1cccc([N+](=O)[O-])c1 (stereo not drawn) | 930 | 900
14 | COC(=O)C1=C(C)NC(C)=C(C(=O)OCc2ccc3c(c2)OCO3)C1c1cccc([N+](=O)[O-])c1 (stereo not drawn) | 22 | 13
15 | COC(=O)C1=C(C)NC(C)=C(C(=O)OCCC#N)[C@@H]1c1cccc([N+](=O)[O-])c1 | 399 | 262
16 | CCOC(=O)C1=C(C)NC(C)=C(C(=O)OCCOC)C1c1cccc([N+](=O)[O-])c1 (stereo not drawn) | 82 | 16
17 | CCCCCOC(=O)C1=C(C)NC(C)=C(C(=O)OCC)C1c1cccc([N+](=O)[O-])c1 (stereo not drawn) | 130 | 49

Row | SMILES | IC50 [1] [nM] | IC50 [2] [nM]
18 | CCOC(=O)C1=C(C)OC(C)=C(C(=O)OCC)C1c1cccc([N+](=O)[O-])c1 | 1920 | > 4000
19 | COC(=O)C1=C(C)NC(C)=C(C(=O)OCc2ccccc2)C1c1cccc([N+](=O)[O-])c1 (stereo not drawn) | 15 | 25
20 | CCOC(=O)C1=C(C)NC(CCl)=C(C(=O)OCC)C1c1cccc([N+](=O)[O-])c1 (stereo not drawn) | 53 | 10
21 | CCOC(=O)C1=C(C)NC(C)=C(C(=O)OCC)C1(C)c1ccccc1 | 2140 | 630
22 | COC(=O)C1=C(C)NC(C)=C(C(=O)OCCC#N)[C@H]1c1cccc([N+](=O)[O-])c1 | 589 | 143
23 | CCOC(=O)C1=C(C)NC2=C(C(=O)OC2)C1c1cccc([N+](=O)[O-])c1 (stereo not drawn) | > 4000 | > 4000
24 | COC(=O)C1=C(C)NC(C)=C(C(=O)OCC23CC4CC(C)(CC(C)(C4)C2)C3)C1c1cccc([N+](=O)[O-])c1 (stereo not drawn) | 5070 | 685
25 | COC(=O)C1=C(C)NC(C)=C(C(=O)OC/C=C/c2ccccc2)C1c1cccc([N+](=O)[O-])c1 (stereo not drawn) [PRANIDIPINE] | 37 | 37
26 | COC(=O)C1=C(C)NC(C)=C(C(=O)OC2Cc3ccccc3C2)C1c1cccc([N+](=O)[O-])c1 (stereo not drawn) | 43 | 72
27 | CCOC(=O)C1=C(C)NC(C(OCC)OCC)=C(C(=O)OCC)C1c1cccc([N+](=O)[O-])c1 (stereo not drawn) | 615 | 460
28 | COC(=O)C1=C(C)NC(C)=C(C(=O)OCc2cccs2)C1c1cccc([N+](=O)[O-])c1 (stereo not drawn) | 23 | 31
29 | COC(=O)C1=C(C)NC(C)=C(C(=O)OCC2CC2)C1c1cccc([N+](=O)[O-])c1 (stereo not drawn) | 21 | 28
30 | CCOC(=O)C1=C(C)NC(/C=C/c2ccc([N+](=O)[O-])cc2)=C(C(=O)OCC)C1c1cccc([N+](=O)[O-])c1 (stereo not drawn) | 2060 | 1940
31 | COC(=O)C1=C(C)NC(C)=C(C(=O)OCc2ccc(OC)c(OC)c2)C1c1cccc([N+](=O)[O-])c1 (stereo not drawn) | 117 | 112
32 | CCOC(=O)C1=C(C)NC(C)=C(C(=O)OCC)C1c1cccc(F)c1F | 10 | 15
33 | CCOC(=O)C1=C(C)NC(COC(=O)c2ccccc2)=C(C(=O)OCC)C1c1cccc([N+](=O)[O-])c1 (stereo not drawn) | 170 | 210
34 | CCOC(=O)C1=C(C)NC(COC(C)=O)=C(C(=O)OCC)C1c1cccc([N+](=O)[O-])c1 (stereo not drawn) | 37 | 10

Source: ChEMBL document CHEMBL1158565, “Antagonism of 4-substituted 1,4-dihydropyridine-3,5-dicarboxylates toward voltage-dependent L-type Ca2+ channels Ca V 1.3 and Ca V 1.2” (Bioorg Med Chem, 2010)
